ChEMBL document CHEMBL1140227, “Histone deacetylase inhibitors through click chemistry” (J Med Chem, 2008)

Key:
Assay type in all cases: functional
[1] = test system: NCI-H522; experiment: Growth inhibition of human NCI-H522 cells at 10 uM relative to control; details: values are per cent of control
How it was run: (§1)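 Single-dose preliminary screen in the NCI human cancer cell line panel, run by the NIH. Percent inhibition of cell line growth was calculated by comparison with untreated samples.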

[2] = test system: T47D; experiment: Growth inhibition of human T47D cells at 10 uM relative to control; details: values are per cent of control
How it was run: (§2)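 Single-dose NCI human tumour cell line screen, run by the NIH. Percent inhibition of cell line growth was calculated by comparison with untreated samples.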

[3] = test system: EKVX; experiment: Growth inhibition of human EKVX cells at 10 uM relative to control; details: values are per cent of control; how it was run: as §1
[4] = test system: OVCAR-3; experiment: Growth inhibition of human OVCAR-3 cells at 10 uM relative to control; details: values are per cent of control; how it was run: as §1
[5] = test system: HL-60(TB); experiment: Growth inhibition of human HL-60(TB) cells at 10 uM relative to control; details: read-out: INH
How it was run: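 Single-dose cell line screen run by the NCI (NIH) in its human cancer cell line panel, which includes the leukemia line HL-60(TB). Percent growth inhibition was calculated by comparison with untreated samples.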

[6] = test system: UACC-257; experiment: Growth inhibition of human UACC257 cells at 10 uM relative to control; details: values are per cent of control; how it was run: as §2
[7] = test system: K562; experiment: Growth inhibition of human K562 cells at 10 uM relative to control; details: values are per cent of control; how it was run: as §1
[8] = test system: SK-MEL-5; experiment: Growth inhibition of human SK-MEL-5 cells at 10 uM relative to control; details: values are per cent of control; how it was run: as §1
[9] = test system: MOLT-4; experiment: Growth inhibition of human MOLT4 cells at 10 uM relative to control; details: values are per cent of control; how it was run: as §1
[10] = test system: HT-29; experiment: Growth inhibition of human HT-29 cells at 10 uM relative to control; details: values are per cent of control; how it was run: as §1
[11] = test system: NCI-H460; experiment: Growth inhibition of human NCI-H460 cells at 10 uM relative to control; details: values are per cent of control; how it was run: as §1
[12] = test system: CCRF-CEM; experiment: Growth inhibition of human CCRF-CEM cells at 10 uM relative to control; details: values are per cent of control; how it was run: as §1
[13] = Growth inhibition of human RPMI8266 cells at 10 uM relative to control; details: values are per cent of control; how it was run: as §1
[14] = test system: 786-0; experiment: Growth inhibition of human 786-0 cells at 10 uM relative to control; details: values are per cent of control; how it was run: as §1
[15] = test system: OVCAR-8; experiment: Growth inhibition of human OVCAR8 cells at 10 uM relative to control; details: values are per cent of control; how it was run: as §1
[16] = test system: BT-549; experiment: Growth inhibition of human BT549 cells at 10 uM relative to control; details: values are per cent of control; how it was run: as §1
[17] = Growth inhibition of human Hs 578T cells at 10 uM relative to control; details: values are per cent of control; how it was run: as §1
[18] = test system: TK-10; experiment: Growth inhibition of human TK10 cells at 10 uM relative to control; details: values are per cent of control; how it was run: as §2
[19] = test system: NCI/ADR-RES; experiment: Growth inhibition of human NCI/ADR-RES cells at 10 uM relative to control; details: values are per cent of control; how it was run: as §1
[20] = test system: NCI-H322M; experiment: Growth inhibition of human NCI-H322M cells at 10 uM relative to control; details: values are per cent of control; how it was run: as §1
[21] = test system: SK-MEL-2; experiment: Growth inhibition of human SK-MEL-2 cells at 10 uM relative to control; details: values are per cent of control; how it was run: as §1
[22] = test system: IGROV-1; experiment: Growth inhibition of human IGROV1 cells at 10 uM relative to control; details: values are per cent of control; how it was run: as §1
[23] = test system: Malme-3M; experiment: Growth inhibition of human MALME-3M cells at 10 uM relative to control; details: values are per cent of control; how it was run: as §1
[24] = test system: OVCAR-4; experiment: Growth inhibition of human OVCAR4 cells at 10 uM relative to control; details: values are per cent of control; how it was run: as §1
[25] = test system: SF-295; experiment: Growth inhibition of human SF295 cells at 10 uM relative to control; details: values are per cent of control; how it was run: as §1
[26] = test system: UO-31; experiment: Growth inhibition of human UO31 cells at 10 uM relative to control; details: values are per cent of control; how it was run: as §2
[27] = test system: SW-620; experiment: Growth inhibition of human SW620 cells at 10 uM relative to control; details: values are per cent of control; how it was run: as §2
[28] = test system: OVCAR-5; experiment: Growth inhibition of human OVCAR5 cells at 10 uM relative to control; details: values are per cent of control; how it was run: as §1
[29] = test system: NCI-H226; experiment: Growth inhibition of human NCI-H226 cells at 10 uM relative to control; details: values are per cent of control; how it was run: as §1
[30] = test system: U-251; experiment: Growth inhibition of human U251 cells at 10 uM relative to control; details: values are per cent of control; how it was run: as §2
[31] = test system: HCT-116; experiment: Growth inhibition of human HCT116 cells at 10 uM relative to control; details: values are per cent of control; how it was run: as §1
[32] = test system: SN12C; experiment: Growth inhibition of human SN12C cells at 10 uM relative to control; details: values are per cent of control; how it was run: as §1
[33] = test system: COLO 205; experiment: Growth inhibition of human COLO205 cells at 10 uM relative to control; details: values are per cent of control; how it was run: as §1
[34] = test system: PC-3; experiment: Growth inhibition of human PC3 cells at 10 uM relative to control; details: values are per cent of control; how it was run: as §1
[35] = test system: HCC 2998; experiment: Growth inhibition of human HCC2998 cells at 10 uM relative to control; details: values are per cent of control; how it was run: as §1
[36] = test system: MCF7; experiment: Growth inhibition of human MCF7 cells at 10 uM relative to control; details: values are per cent of control; how it was run: as §1
[37] = test system: MDA-MB-468; experiment: Growth inhibition of human MDA-MB-468 cells at 10 uM relative to control; details: values are per cent of control; how it was run: as §1
[38] = test system: SK-OV-3; experiment: Growth inhibition of human SKOV3 cells at 10 uM relative to control; details: values are per cent of control; how it was run: as §1
[39] = test system: NCI-H23; experiment: Growth inhibition of human NCI-H23 cells at 10 uM relative to control; details: values are per cent of control; how it was run: as §1
[40] = test system: SNB-75; experiment: Growth inhibition of human SNB75 cells at 10 uM relative to control; details: values are per cent of control; how it was run: as §2
[41] = test system: SNB-19; experiment: Growth inhibition of human SNB19 cells at 10 uM relative to control; details: values are per cent of control; how it was run: as §1
[42] = test system: A549; experiment: Growth inhibition of human A549 cells at 10 uM relative to control; details: values are per cent of control; how it was run: as §1
[43] = test system: MDA-MB-435; experiment: Growth inhibition of human MDA-MB-435 cells at 10 uM relative to control; details: values are per cent of control; how it was run: as §1
[44] = test system: HCT-15; experiment: Growth inhibition of human HCT15 cells at 10 uM relative to control; details: values are per cent of control; how it was run: as §1
[45] = test system: A498; experiment: Growth inhibition of human A498 cells at 10 uM relative to control; details: values are per cent of control; how it was run: as §1
[46] = test system: MDA-MB-231; experiment: Growth inhibition of human MDA-MB-231 cells at 10 uM relative to control; details: values are per cent of control; how it was run: as §1
[47] = cells; details: Homo sapiens, Cancer cell lines
[48] = test system: UACC-62; experiment: Growth inhibition of human UACC62 cells at 10 uM relative to control; details: values are per cent of control; how it was run: as §2
[49] = test system: SF-268; experiment: Growth inhibition of human SF268 cells at 10 uM relative to control; details: values are per cent of control; how it was run: as §1
[50] = test system: M14; experiment: Growth inhibition of human M14 cells at 10 uM relative to control; details: values are per cent of control; how it was run: as §1
[51] = test system: ACHN; experiment: Growth inhibition of human ACHN cells at 10 uM relative to control; details: values are per cent of control; how it was run: as §1
[52] = test system: DU-145; experiment: Growth inhibition of human DU145 cells at 10 uM relative to control; details: values are per cent of control; how it was run: as §1
[53] = test system: HOP-62; experiment: Growth inhibition of human HOP62 cells at 10 uM relative to control; details: values are per cent of control; how it was run: as §1
[54] = test system: KM12; experiment: Growth inhibition of human KM12 cells at 10 uM relative to control; details: values are per cent of control; how it was run: as §1
[55] = test system: SF-539; experiment: Growth inhibition of human SF539 cells at 10 uM relative to control; details: values are per cent of control; how it was run: as §1

`O=C(Cn1cc(C(=O)NO)nn1)c1ccccc1` showed a growth, % of control at 10 µM [1] of 99.2%, a growth, % of control at 10 µM [2] of 102% and a growth, % of control at 10 µM [3] of 108%. For the same compound, the growth, % of control at 10 µM [4] was 146%, the growth, % of control at 10 µM [5] was 136% and the growth, % of control at 10 µM [6] was 112%. For the same compound, the growth, % of control at 10 µM [7] was 85.1%, the growth, % of control at 10 µM [8] was 111% and the growth, % of control at 10 µM [9] was 110%. For the same compound, the growth, % of control at 10 µM [10] was 115%, the growth, % of control at 10 µM [11] was 120% and the growth, % of control at 10 µM [12] was 92.1%. The growth, % of control at 10 µM [13] was 79.8%, the growth, % of control at 10 µM [14] was 105% and the growth, % of control at 10 µM [15] was 96.2%. For the same compound, the growth, % of control at 10 µM [16] was 108%, the growth, % of control at 10 µM [17] was 90% and the growth, % of control at 10 µM [18] was 113%. The growth, % of control at 10 µM [19] was 91.3%, the growth, % of control at 10 µM [20] was 95.9% and the growth, % of control at 10 µM [21] was -26.8%. It also gave a growth, % of control at 10 µM [22] of 100%, a growth, % of control at 10 µM [23] of 107% and a growth, % of control at 10 µM [24] of 112%. For the same compound, the growth, % of control at 10 µM [25] was 126%, the growth, % of control at 10 µM [26] was 84.7% and the growth, % of control at 10 µM [27] was 94.8%. It also gave a growth, % of control at 10 µM [28] of 84.1%, a growth, % of control at 10 µM [29] of 87.6% and a growth, % of control at 10 µM [30] of 96.9%. The growth, % of control at 10 µM [31] was 97.3%, the growth, % of control at 10 µM [32] was 97.7% and the growth, % of control at 10 µM [33] was 123%. It also gave a growth, % of control at 10 µM [34] of 82.1%, a growth, % of control at 10 µM [35] of 107% and a growth, % of control at 10 µM [36] of 112%. It also gave a growth, % of control at 10 µM [37] of 110%, a growth, % of control at 10 µM [38] of 109% and a growth, % of control at 10 µM [39] of 110%. The growth, % of control at 10 µM [40] was 117%, the growth, % of control at 10 µM [41] was 95.9% and the growth, % of control at 10 µM [42] was 103%. For the same compound, the growth, % of control at 10 µM [43] was 106%, the growth, % of control at 10 µM [44] was 108% and the growth, % of control at 10 µM [45] was 67.6%. For the same compound, the growth, % of control at 10 µM [46] was 101%, the inhibition at 10 µM [47] was greater than 95% and the growth, % of control at 10 µM [48] was 93.3%. It also gave a growth, % of control at 10 µM [49] of 104%, a growth, % of control at 10 µM [50] of 94.1% and a growth, % of control at 10 µM [51] of 99.2%. The growth, % of control at 10 µM [52] was 135%, the growth, % of control at 10 µM [53] was 118% and the growth, % of control at 10 µM [54] was 108%. It also gave a growth, % of control at 10 µM [55] of 118%.
